An excerpt weighted towards active compounds, which were near 1.9% of everything screened.
Neddylation inh – inhibitors of cullin neddylation, primary screen, biochemical, TR-FRET, uHTS, NAE and Ubc12; inhibition, % at 25 µM; 360,000 tested, 0.58% active; AID 651699, 2012; in the data active means inhibition above about 36%
HIF act – HIF pathway transcriptional activators, primary screen, cell-based, U2OS HRE-luciferase, luminescence. U2OS HRE-luciferase reporter; normalized: DMSO 0%, desferrioxamine 100%. activation, % at 7.5 µM (by protocol). 300,000 tested, 0.32% active. AID 1910, 2009;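 active means mean activation of at least 10% of the iron chelator positive control signal, with at least half of replicates also reaching 10%; inconclusive means mean and replicate majority disagree about reaching 10%; inactive means mean and most replicates under 10%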
proCasp7 act – procaspase-7 activators, primary screen, counter-screen for procaspase-3 activator project, biochemical, absorbance, HTS, human; Caspase-7 (Homo sapiens), P55210; recombinant procaspase-7, Ac-DEVD-pNA absorbance 405 nm; D23A/D198A/D206A triple mutant, cannot self-cleave; scale: DMSO 0, 5 µM enzyme 100; activation, % at 8.5 µM; 330,000 tested, 0.093% active; AID 463210, 2010;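 active means percent activation above the screen-wide mean plus 3 SD, cut at about 25% in these data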
Target sequence (P55210 whole entry D23A/D198A/D206A): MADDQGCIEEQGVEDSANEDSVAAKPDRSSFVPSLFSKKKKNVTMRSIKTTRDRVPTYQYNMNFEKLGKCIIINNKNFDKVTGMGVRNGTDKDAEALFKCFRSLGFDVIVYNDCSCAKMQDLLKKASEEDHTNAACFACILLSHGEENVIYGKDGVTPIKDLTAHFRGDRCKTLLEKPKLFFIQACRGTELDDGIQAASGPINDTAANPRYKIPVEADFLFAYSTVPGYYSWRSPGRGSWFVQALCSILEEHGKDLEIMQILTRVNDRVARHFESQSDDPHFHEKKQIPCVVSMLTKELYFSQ
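Assay system: Uncleavable procaspase-7 mutant enzyme; Input: 2 µM procaspase-7 mutant as dispensed; Also added: DEVD-pNA substrate; Medium: Zinc-free HEPES pH 7.4 with 300 mM NaCl, 0.01% Triton X-100; Timing: 1 h compound preincubation, 2 h substrate cleavage, 25 °C; Measured by: Epi-absorbance of released pNA at 405 nm, two timepoints.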
GAA850 FXN act – FXN promoter activators, primary screen, cell-based, luciferase luminescence, HEK293 lucGAA850 | HEK293 lucGAA850 FXN promoter luciferase reporter, 24 h; percent of 10 µM SAHA response | activation, % at 6 µM | 360,000 tested, 0.56% active | AID 540364, 2011;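 active means activation above the average of all compounds screened plus 3 SD, cutoff fixed separately per campaign, cut at about 7.5% in these data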;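 further: 0% = DMSO wells and 100% = 10 µM SAHA wells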
proCasp3 act – activators of human procaspase-3 D3A mutant, primary screen, biochemical, absorbance, PC-3 D3A mutant, single concentration | recombinant procaspase-3 D3A, Ac-DEVD-pNA absorbance 405 nm | 330,000 tested, 0.11% active | Caspase-3 (Homo sapiens), P42574 | activation, % at 8.5 µM;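 active means activation above the mean of all tested compounds plus 3 SD, cut at about 21% in these data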;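 further: 0% = DMSO alone and 100% = DMSO wells spiked with extra 5 µM PC-3 D3A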
Target sequence (P42574 whole entry D9A/D28A/D175A): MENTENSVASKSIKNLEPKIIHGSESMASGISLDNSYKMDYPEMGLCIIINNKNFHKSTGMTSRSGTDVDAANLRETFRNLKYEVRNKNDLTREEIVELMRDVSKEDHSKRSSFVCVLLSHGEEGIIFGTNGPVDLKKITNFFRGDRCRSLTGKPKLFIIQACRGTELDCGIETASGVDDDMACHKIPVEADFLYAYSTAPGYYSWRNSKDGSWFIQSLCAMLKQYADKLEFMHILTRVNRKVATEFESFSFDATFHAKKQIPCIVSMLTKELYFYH
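Assay system: Procaspase-3 D3A mutant, all three cleavage aspartates alanine. Buffer or medium: Zinc-free HEPES saline buffer with Triton X-100. Times: 1 h compound preincubation, 2 h substrate hydrolysis at 25 °C. Measured by: 405 nm absorbance of p-nitroaniline, reads at 0 and 120 min. Read-out basis: percent activation relative to control range. Replicates: singlicate.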
Calb FLC – C. albicans growth inhibition with fluconazole, primary screen, CaCi-2 strain, Alamar Blue fluorescence. 300,000 tested, 0.57% active. growth inhibition, % (concentration not given with the values). C. albicans CaCi-2 + fluconazole, 48 h. AID 1979, 2009;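 active means growth inhibition above about 58% in most replicates, limit read from the data, passing the limit was not always enough; inconclusive means exactly half the replicates above a set limit; inactive means most replicates below a set limit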;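 further: all wells also contain fluconazole at 8 µg/ml as a sub-toxic cotreatment; 0% = median of DMSO wells and 100% = median of geldanamycin control wells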
Numbers without * were called inactive; i = inactive; ? = inconclusive; nt = no result given.

SMILES	Neddylation inh	HIF act	proCasp7 act	GAA850 FXN act	proCasp3 act	Calb FLC
COC(=O)c1ccc(COc2ccc(/C=C(\C#N)c3nc4ccccc4[nH]3)cc2OC)o1	31	0	-17	-5	-3	79*
Brc1ccc(/C=N/Nc2ccc3ccccc3n2)cc1	25	3	-6	7.8*	-7	3
O=C(N/N=C(\Cc1ncc[nH]1)c1ccccc1)c1ccccc1	nt	25*	3	nt	7	?
Cc1cccc(CSc2nnc(CCCCCNC(=O)OC(C)(C)C)o2)c1	2	-1	0	1	-8	11
O=C(CSc1nnc(-c2ccco2)o1)NC1CCCCC1	-2	-1	9	-4	5	-15
CC(C)(C)c1ccccc1NC(=O)c1c(O)c2cccc3c2n(c1=O)CC3	nt	0	-10	nt	-7	82*
CC(=O)Nc1sc2c(c1-c1nc3ccccc3s1)CN(C(C)C)CC2	nt	nt	-15	23*	-15	nt
COc1ccc(Cl)cc1-c1cc(C(=O)NCc2ccc(F)cc2)[nH]n1	-30	nt	nt	-1	nt	nt
CCOC(=O)COc1ccc(S(=O)(=O)N2CCN(c3ccccc3F)CC2)cc1	-6	0	6	0	0	103*
Cc1nn(-c2ccccc2)c2nc(-c3ccccc3)cc(C(=O)N3CCOCC3)c12	nt	-1	5	0	7	22
CC[n+]1c(/C=C/c2ccc(N(C)C)cc2)ccc2ccccc21	-22	1	-31	-10	-6	-4
CCCn1nnc(NC(=O)c2ccc3ccccc3c2)n1	-7	4	1	3	3	4
CCOC(=O)C1=CCN(S(=O)(=O)c2ccccc2C)C1c1cccc(Br)c1 (stereo not drawn)	-5	nt	nt	nt	nt	nt
Fc1ccc(Nc2ccc(-c3ccc(F)cc3)nn2)cc1	-2	4	5	3	-5	-16
CC1=C(C(=O)N2CCOCC2)CC(CC(=O)NCc2cccs2)C(=O)N1Cc1ccccc1 (stereo not drawn)	0	nt	nt	nt	nt	nt
CCC1=NN(C(=O)c2ccccc2O)C(O)(c2ccccc2)C1 (stereo not drawn)	4	0	4	-2	7	107*
CCc1ccc(/C=C2/SC(=S)N(CCCC(=O)Nc3ccccc3C(=O)O)C2=O)cc1	-7	-4	1	-10	5	86*
Fc1ccc2[nH]c3c(N4CCc5ccccc5C4)ncnc3c2c1	45*	1	1	0	5	-18
O=C(NC(=S)Nc1ccccn1)c1cc(-c2ccccc2)nc2ccccc12	-6	184*	5	0	12	18
CCCCC(=O)NC(c1ccco1)c1cc(Cl)c2cccnc2c1O (stereo not drawn)	16	0	-26	-5	-12	112*
N#Cc1ccc(Cl)cc1NC(=O)CNCc1cccs1	-1	-27	-7	2	1	0
C/C(=N/Nc1ccc(C)cc1)C1(C)N(O)C(C)(C)C(c2ccco2)=[N+]1[O-] (stereo not drawn)	5	0	-4	1	2	112*
CC(C)N1CCc2c(sc(NC(=O)c3nc4ccccc4s3)c2C(N)=O)C1	-16	1	-8	-4	3	119*
O=C1Nc2ccccc2C1=Nc1ccccc1-c1ccccc1	15	nt	nt	-1	nt	nt
Cc1ccc(C(=O)NN2C(=O)CSC2=S)cc1	-3	1	-11	0	-5	-9
SMILES	Neddylation inh	HIF act	proCasp7 act	GAA850 FXN act	proCasp3 act	Calb FLC
Cc1ncc(C(O)c2ccccc2)n1Cc1ccccc1 (stereo not drawn)	9	nt	nt	0	nt	nt
Cc1cccc(NC(=S)NNC(=O)c2cc3c(s2)CCC(C)C3)c1C (stereo not drawn)	-2	0	-2	2	1	110*
CC(=O)NC(c1cccc([N+](=O)[O-])c1)c1ccc2cccnc2c1O (stereo not drawn)	-18	231*	nt	-8	nt	-10
Cc1cc(=O)[nH]c(N=N/C(=N/Nc2ccc(O)cc2)c2ccccc2)n1	-25	12*	-10	-1	-10	-8
COCCNC(=O)CSc1nc(-c2ccc(OC)c(OC)c2)cc(C(F)(F)F)n1	40*	0	5	-1	-3	-4
COc1ccc(/C=N/NC(=O)c2nc(-c3ccccc3)n(-c3ccccc3)n2)c(O)c1	48*	19*	-9	0	-5	0
Cn1c(=O)c2c(-c3ccccc3)n3c4ccccc4ncc3c2n(C)c1=O	nt	-3	3	nt	2	2
COc1ccc2[nH]c(C(=O)N/N=C/c3ccc(O)cc3O)cc2c1	48*	25*	nt	-10	nt	14
Oc1c(C=C2N=c3ccccc3=N2)sc(=S)n1-c1ccccc1	-3	22*	-15	0	-4	0
CCCCCCCCN1C(=O)[C@H](CC(=O)NCC23CC4CC(CC(C4)C2)C3)C[C@@]2(C(=O)OCC)CCC=C12	12	nt	nt	nt	nt	nt
COc1ccc(NC(=O)C2Cc3c(-c4ccco4)ccnc3O2)cc1OC (stereo not drawn)	5	nt	nt	-1	nt	nt
CCCCn1c(SCC(=O)Nc2cccc(OC)c2)nc2ccc(N3CCOCC3)cc2c1=O	nt	0	-4	-1	-7	96*
CCSc1nnc(-c2ccc(C)cc2)c2ccccc12	-69	-2	5	2	4	93*
COc1ccc(/C=C/C2=CC(C)(C)NC(=S)N2)cc1OC	4	0	-5	0	4	0
CCCCSc1nnc(-c2ccccc2N)c(=O)[nH]1	-39	2	-6	5	-1	-10
O=C1NC[C@@H](CCCCN2CCN(CCC3CCCCC3)C(=O)C2=O)N(Cc2ccccc2)C1=O	3	nt	nt	nt	nt	nt
CCCc1ccc(C2C3=C(CC(C)(C)CC3=O)NC3=C2C(=O)c2ccccc23)cc1 (stereo not drawn)	-40	0	12	-9	-7	105*
Cn1nc(C(=O)OCC(=O)Nc2ccc(C(N)=O)cc2)c2ccccc2c1=O	-16	nt	10	-3	-3	nt
CCn1c(C)nc2cc(C(=O)N/N=C/c3cccc(OC)c3O)ccc21	-4	3	-13	-3	-19	108*

Screens from PubChem.
